Measurements: ChEMBL document CHEMBL3351454, “Design, synthesis, antimicrobial evaluation and molecular docking studies of some new thiophene, pyrazole and pyridone derivatives bearing sulfisoxazole moiety” (2014)
Values after ≈ are worked out from the molar mass of the structure shown.

Columns and labels:
Type in all cases: functional
Streptococcus pneumoniae [1] = test: Antimicrobial activity against Streptococcus pneumoniae RCMB 010010 assessed as absence of turbidity after 24 hrs; settings: RCMB 010010, 24 h
Summary of the method: (§1)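 Broth microdilution in Müller–Hinton broth. DMF stocks at 1000 µg/mL were diluted in broth to give twofold serial dilutions over 500–0.007 µg/mL. Bacterial inoculum was about 10^6 CFU/mL in 96-well plates, sealed and incubated at 37 °C for 24 h in a humid chamber. MIC was taken as the lowest concentration with no visible turbidity. DMF and uninoculated-medium controls were included. Only compounds giving zones >10 mm were tested.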

[2] = tested on: Syncephalastrum racemosum; test: Antifungal activity against Syncephalastrum racemosum RCMB 05922 assessed as absence of turbidity after 48 hrs; settings: RCMB 05922, 48 h
Bacillus subtilis [3] = test: Antimicrobial activity against Bacillis subtilis RCMB 010067 assessed as absence of turbidity after 24 hrs; settings: RCMB 010067, 24 h; summary of the method: as §1
Aspergillus fumigatus [4] = test: Antifungal activity against Aspergillus fumigatus RCMB 02568 assessed as inhibition zone at 5 mg/ml after 48 hrs; settings: RCMB 02568, 48 h, read-out: IZ
Summary of the method: (§2)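 Disk diffusion on nutrient agar seeded with 10^4 CFU/mL fungus. Sterile filter-paper disks carried 100 µL of a 5 mg/mL DMF solution, and DMF alone served as control. Plates were incubated at 25 °C for 48 h. Mean inhibition zone in mm ± SD was read beyond the 6 mm diameter, in triplicate.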

Geotrichum candidum [5] = test: Antifungal activity against Geotrichum candidum RCMB 05097 assessed as inhibition zone at 5 mg/ml after 48 hrs; settings: RCMB 05097, 48 h, read-out: IZ; summary of the method: as §2
Klebsiella pneumoniae [6] = test: Antimicrobial activity against Klebsiella pneumoniae RCMB 010093 assessed as absence of turbidity after 24 hrs; summary of the method: as §1
Bacillus subtilis [7] = test: Antimicrobial activity against Bacillis subtilis RCMB 010067 assessed as inhibition zone at 5 mg/ml after 24 hrs; settings: RCMB 010067, 24 h, read-out: IZ
Summary of the method: (§3)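 Agar diffusion on nutrient agar seeded with 10^6 CFU/mL bacteria. Filter-paper disks were loaded with 100 µL of a 5 mg/mL compound solution in DMF, with a DMF-only control. Incubation was 37 °C for 24 h. Inhibition zone in mm (mean ± SD, triplicate plates) was measured beyond the 6 mm diameter.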

Geotrichum candidum [8] = test: Antifungal activity against Geotrichum candidum RCMB 05097 assessed as absence of turbidity after 48 hrs; settings: RCMB 05097, 48 h
Summary of the method: as §1, with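 “Sabouraud liquid medium.” for “Müller–Hinton broth.”, “Fungal” for “Bacterial”, “10^4” for “10^6”, “25” for “37”, “48” for “24”, “included.” for “included. Only compounds giving zones >10 mm were tested.”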

Streptococcus pneumoniae [9] = test: Antimicrobial activity against Streptococcus pneumoniae RCMB 010010 assessed as inhibition zone at 5 mg/ml after 24 hrs; settings: RCMB 010010, 24 h, read-out: IZ; summary of the method: as §3
[10] = tested on: Syncephalastrum racemosum; test: Antifungal activity against Syncephalastrum racemosum RCMB 05922 assessed as inhibition zone at 5 mg/ml after 48 hrs; settings: RCMB 05922, 48 h, read-out: IZ
[11] = tested on: Staphylococcus epidermidis; test: Antimicrobial activity against Staphylococcus epidermidis RCMB 010024 assessed as absence of turbidity after 24 hrs; settings: RCMB 010024, 24 h; summary of the method: as §1
Escherichia coli [12] = test: Antimicrobial activity against Escherichia coli RCMB 010052 assessed as inhibition zone at 5 mg/ml after 24 hrs; settings: RCMB 010052, 24 h, read-out: IZ; summary of the method: as §3
Klebsiella pneumoniae [13] = test: Antimicrobial activity against Klebsiella pneumoniae RCMB 010093 assessed as inhibition zone at 5 mg/ml after 24 hrs; settings: for zone of inhibition at 5000 µg/mL: RCMB 010093, 24 h, read-out: IZ; summary of the method: as §3
[14] = tested on: Staphylococcus epidermidis; test: Antimicrobial activity against Staphylococcus epidermidis RCMB 010024 assessed as inhibition zone at 5 mg/ml after 24 hrs; settings: RCMB 010024, 24 h, read-out: IZ; summary of the method: as §3
Aspergillus fumigatus [15] = test: Antifungal activity against Aspergillus fumigatus RCMB 02568 assessed as absence of turbidity after 48 hrs; settings: RCMB 02568, 48 h
Summary of the method: as §1, with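 “Sabouraud liquid medium.” for “Müller–Hinton broth.”, “Fungal” for “Bacterial”, “10^4” for “10^6”, “25” for “37”, “48” for “24”, “included.” for “included. Only compounds giving zones >10 mm were tested.”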

Escherichia coli [16] = test: Antimicrobial activity against Escherichia coli RCMB 010052 assessed as absence of turbidity after 24 hrs; summary of the method: as §1
Proteus vulgaris [17] = test: Antimicrobial activity against Proteus vulgaris RCMB 010085 assessed as inhibition zone at 5 mg/ml after 24 hrs; settings: for zone of inhibition at 5000 µg/mL: RCMB 010085, 24 h, read-out: IZ; summary of the method: as §3
Proteus vulgaris [18] = test: Antimicrobial activity against Proteus vulgaris RCMB 010085 assessed as absence of turbidity after 24 hrs; summary of the method: as §1

Compound | MIC (Streptococcus pneumoniae [1]) [µg/mL] | MIC [2] [µg/mL] | MIC (Bacillus subtilis [3]) [µg/mL] | zone of inhibition at 5000 µg/mL (Aspergillus fumigatus [4]) [mm] | zone of inhibition at 5000 µg/mL (Geotrichum candidum [5]) [mm] | MIC (Klebsiella pneumoniae [6]; RCMB 010093, 24 h) [µg/mL] | zone of inhibition at 5000 µg/mL (Bacillus subtilis [7]) [mm] | MIC (Geotrichum candidum [8]) [µg/mL] | zone of inhibition at 5000 µg/mL (Streptococcus pneumoniae [9]) [mm] | zone of inhibition at 5000 µg/mL [10] [mm] | MIC [11] [µg/mL] | zone of inhibition at 5000 µg/mL (Escherichia coli [12]) [mm] | zone of inhibition at 5000 µg/mL (Klebsiella pneumoniae [13]) [mm] | zone of inhibition at 5000 µg/mL [14] [mm] | MIC (Aspergillus fumigatus [15]) [µg/mL] | MIC (Escherichia coli [16]; RCMB 010052, 24 h) [µg/mL] | other results
Cc1noc(NS(=O)(=O)c2ccc(N)cc2)c1C [SULFISOXAZOLE] | 1.95 (≈ 7.29 µM) | 125 (≈ 468 µM) | 0.98 (≈ 3.67 µM) | 15.1 | 16.8 | 7.81 (≈ 29.2 µM) | 20.8 | 15.6 (≈ 58.5 µM) | 19.6 | 13.2 | 7.81 (≈ 29.2 µM) | 15.2 | 18.2 | 17.5 | 62.5 (≈ 234 µM) | 62.5 (≈ 234 µM) | 
GENTAMICIN |  |  |  |  |  |  |  |  |  |  |  |  |  |  |  |  | MIC (Klebsiella pneumoniae [6]): 0.03 µg/mL; inhibition zone (IZ) (Proteus vulgaris [17]): 23.4 mm; MIC (Proteus vulgaris [18]): 0.24 µg/mL; inhibition zone (IZ) (Klebsiella pneumoniae [13]): 26.3 mm; MIC (Escherichia coli [16]): 1.95 µg/mL
COc1ccc(-c2c(C#N)c(N)n(-c3ccc(S(=O)(=O)Nc4onc(C)c4C)cc3)c(=O)c2C#N)cc1 | 0.98 (≈ 1.9 µM) | 1.95 (≈ 3.78 µM) | 0.49 (≈ 0.949 µM) | 20.6 | 20.9 | 0.49 (≈ 0.949 µM) | 22.2 | 0.98 (≈ 1.9 µM) | 20.3 | 19.7 | 7.81 (≈ 15.1 µM) | 16.2 | 22.3 | 18.1 | 0.98 (≈ 1.9 µM) | 31.2 (≈ 60.5 µM) | zone of inhibition at 5000 µg/mL (Proteus vulgaris [17]): 17.2 mm; MIC (Proteus vulgaris [18]; RCMB 010085, 24 h): 15.6 µg/mL (≈ 30.3 µM)
Cc1noc(NS(=O)(=O)c2ccc(-n3c(S)c(C#N)c(-c4ccc(Cl)cc4)c(C#N)c3=O)cc2)c1C | 0.49 (≈ 0.911 µM) | 1.95 (≈ 3.62 µM) | 0.12 (≈ 0.223 µM) | 21.6 | 22.8 | 0.24 (≈ 0.446 µM) | 24.4 | 0.24 (≈ 0.446 µM) | 22.3 | 20.2 | 0.49 (≈ 0.911 µM) | 20.6 | 23.2 | 20.2 | 0.98 (≈ 1.82 µM) | 0.98 (≈ 1.82 µM) | zone of inhibition at 5000 µg/mL (Proteus vulgaris [17]): 19.3 mm; MIC (Proteus vulgaris [18]; RCMB 010085, 24 h): 3.9 µg/mL (≈ 7.25 µM)
C[C@@H]1[C@H](O)[C@@H](C)/C=C/C=C/C=C/C=C/C=C/C=C/C=C/[C@H](O[C@@H]2O[C@H](C)[C@@H](O)[C@H](N)[C@@H]2O)C[C@@H]2O[C@](O)(C[C@@H](O)C[C@@H](O)[C@H](O)CC[C@@H](O)C[C@@H](O)CC(=O)O[C@H]1C)C[C@H](O)[C@H]2C(=O)O [AMPHOTERICIN B] |  | 7.81 (≈ 8.45 µM) |  | 23.7 | 28.7 |  |  | 0.007 (≈ 0.00758 µM) |  | 19.7 |  |  |  |  | 0.12 (≈ 0.13 µM) |  | 
Cc1noc(NS(=O)(=O)c2ccc(NC(=O)c3cn[nH]c3N)cc2)c1C | 7.81 (≈ 20.7 µM) | 15.6 (≈ 41.5 µM) | 7.81 (≈ 20.7 µM) | 18.6 | 18.9 | 125 (≈ 332 µM) | 18 | 7.81 (≈ 20.7 µM) | 17.8 | 17.2 | 31.2 (≈ 83 µM) | 13 | 14.6 | 16.1 | 7.81 (≈ 20.7 µM) | 125 (≈ 332 µM) | zone of inhibition at 5000 µg/mL (Proteus vulgaris [17]): 11 mm; MIC (Proteus vulgaris [18]; RCMB 010085, 24 h): 500 µg/mL (≈ 1330 µM)
Cc1noc(NS(=O)(=O)c2ccc(NC(=O)/C(C#N)=N/Nc3ccccc3)cc2)c1C | 62.5 (≈ 143 µM) | 15.6 (≈ 35.6 µM) | 7.81 (≈ 17.8 µM) | 16.5 | 17.8 | 3.9 (≈ 8.89 µM) | 18.4 | 7.81 (≈ 17.8 µM) | 15.5 | 17.3 | 1.95 (≈ 4.45 µM) | 13.5 | 19.1 | 19.8 | 15.6 (≈ 35.6 µM) | 125 (≈ 285 µM) | 
CC1(C)S[C@@H]2[C@H](NC(=O)[C@H](N)c3ccccc3)C(=O)N2[C@H]1C(=O)O [AMPICILLIN] | 0.12 (≈ 0.343 µM) |  | 0.24 (≈ 0.687 µM) |  |  |  | 32.4 |  | 23.8 |  | 0.06 (≈ 0.172 µM) |  |  | 25.4 |  |  | 
Cc1noc(NS(=O)(=O)c2ccc(NC(=O)/C(C#N)=C/N(C)C)cc2)c1C | 1.95 (≈ 5.01 µM) | 0.98 (≈ 2.52 µM) | 0.98 (≈ 2.52 µM) | 18.3 | 21.3 | 15.6 (≈ 40.1 µM) | 21.4 | 0.98 (≈ 2.52 µM) | 20 | 21.1 | 7.81 (≈ 20.1 µM) | 16.3 | 17.1 | 18.2 | 7.81 (≈ 20.1 µM) | 31.2 (≈ 80.2 µM) | 
Cc1noc(NS(=O)(=O)c2ccc(NC(=O)/C(C#N)=C/c3ccco3)cc2)c1C | 15.6 (≈ 37.9 µM) | 500 (≈ 1210 µM) | 15.6 (≈ 37.9 µM) | 13.9 | 14.6 | 0.12 (≈ 0.291 µM) | 17.4 | 62.5 (≈ 152 µM) | 16.9 | 12.1 | 31.2 (≈ 75.8 µM) | 14.9 | 15 | 16.2 | 125 (≈ 303 µM) | 0.12 (≈ 0.291 µM) | 
CCOc1ccc(N/N=C(\C#N)C(=O)Nc2ccc(S(=O)(=O)Nc3onc(C)c3C)cc2)cc1 | 1.95 (≈ 4.04 µM) | 3.9 (≈ 8.08 µM) | 1.95 (≈ 4.04 µM) | 19.3 | 21.4 | 31.2 (≈ 64.8 µM) | 20 | 0.98 (≈ 2.03 µM) | 19.6 | 18.6 | 7.81 (≈ 16.2 µM) | 15.9 | 16.3 | 17.6 | 3.9 (≈ 8.08 µM) | 31.2 (≈ 64.8 µM) | 
Cc1noc(NS(=O)(=O)c2ccc(NC(=O)c3c(Nc4ccccc4)sc(C#N)c3N)cc2)c1C | 62.5 (≈ 123 µM) | 62.5 (≈ 123 µM) | 15.6 (≈ 30.7 µM) | 16.3 | 17.3 | 125 (≈ 246 µM) | 17.4 | 15.6 (≈ 30.7 µM) | 15.2 | 15.2 | 125 (≈ 246 µM) | 11.2 | 13.6 | 14.2 | 31.2 (≈ 61.4 µM) | 500 (≈ 983 µM) | 
COc1ccc(N/N=C(\C#N)C(=O)Nc2ccc(S(=O)(=O)Nc3onc(C)c3C)cc2)cc1 | 15.6 (≈ 33.4 µM) | 3.9 (≈ 8.32 µM) | 0.98 (≈ 2.09 µM) | 16.3 | 19.8 | 1.95 (≈ 4.16 µM) | 21.2 | 1.95 (≈ 4.16 µM) | 17.3 | 18.6 | 1.95 (≈ 4.16 µM) | 15.9 | 20.2 | 20.2 | 31.2 (≈ 66.7 µM) | 31.2 (≈ 66.7 µM) | 
